Reference: ChEMBL document CHEMBL1153097, “Synthesis and biological evaluation of a novel series of pyrazole chalcones as anti-inflammatory, antioxidant and antimicrobial agents” (Bioorg Med Chem, 2009)
The source made the active and inactive calls. No cut-off for these calls is given here.

What was measured:
Bacillus subtilis = experiment: Antimicrobial activity against Bacillus subtilis MTCC 1789 at 100 ug/ml after 24 hrs by agar diffusion method; format: functional; conditions: MTCC 1789, 24 h, read-out: IZ
Procedure, shortened: (§1)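 Agar diffusion on Mueller Hinton agar. Plates were seeded with 0.1 mL of bacterial suspension at 10⁵ cfu/mL in 0.85% sterile saline. Duplicate plates were incubated 24 h at 37 °C, and the zone of inhibition was measured in mm.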

Aspergillus niger [1] = experiment: Antimicrobial activity against Aspergillus niger MTCC 1781 at 250 ug/ml after 48 hrs by agar diffusion method; format: functional; conditions: MTCC 1781, 48 h, read-out: IZ
Procedure, shortened: (§2)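 Agar diffusion on Sabouraud's dextrose agar. Plates were spread with 0.1 mL of fungal spore suspension in sterile distilled water, adjusted to 10⁶ cfu/mL. Duplicate plates were incubated 48 h at 28 °C, and the zone of inhibition was measured in mm.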

Trichoderma viride [2] = experiment: Antimicrobial activity against Trichoderma viride MTCC 167 at 250 ug/ml after 48 hrs by agar diffusion method; format: functional; conditions: MTCC 167, 48 h, read-out: IZ; procedure, shortened: as §2
Aspergillus flavus [3] = experiment: Antimicrobial activity against Aspergillus flavus MTCC 2501 at 250 ug/ml after 48 hrs by agar diffusion method; format: functional; conditions: MTCC 2501, 48 h, read-out: IZ; procedure, shortened: as §2
THP-1 [4] = experiment: Antiinflammatory activity in human THP1 cells assessed as inhibition of LPS-induced TNFalpha release at 10 uM after 24 hrs by ELISA; format: functional; conditions: THP-1, 24 h
Procedure, shortened: (§3)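 PMA-differentiated THP-1 cells in RPMI 1640 with 10% FBS, penicillin and streptomycin. Test compound in 0.5% DMSO added 30 min at 37 °C before E. coli 0127:B8 LPS, then further incubation at 37 °C. Supernatant TNF-α and IL-6 measured by ELISA. Percent inhibition calculated against control.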

THP-1 [5] = experiment: Antiinflammatory activity in human THP1 cells assessed as inhibition of LPS-induced IL6 release at 10 uM after 24 hrs by ELISA; format: functional; conditions: THP-1, 24 h; procedure, shortened: as §3
THP-1 [6] = experiment: Cytotoxicity against human THP1 cells assessed as CCK8 […] at 10 uM after 24 hrs […]; format: cell-based; conditions: thp-1, 24 h
Procedure, shortened: (§4)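 Cytotoxicity was read with CCK-8 in the same wells as the cytokine assay. PMA-differentiated THP-1 cells were exposed to compound in 0.5% DMSO for 30 min at 37 °C, then stimulated with LPS and incubated further at 37 °C.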

[7] = system: Radical scavenging activity; experiment: Antioxidant activity assessed as DPPH radical scavenging activity; format: functional; design: concentration or dose not given beside the values
Escherichia coli = experiment: Antimicrobial activity against Escherichia coli MTCC 1650 at 100 ug/ml after 24 hrs by agar diffusion method; format: functional; conditions: MTCC 1650, 24 h, read-out: IZ; procedure, shortened: as §1
Klebsiella pneumoniae [8] = experiment: Antimicrobial activity against Klebsiella pneumoniae NCIM 2957 at 100 ug/ml after 24 hrs by agar diffusion method; format: functional; conditions: for zone of inhibition at 100 µg/mL: NCIM 2957, 24 h, read-out: IZ; procedure, shortened: as §1
Proteus vulgaris [9] = experiment: Antimicrobial activity against Proteus vulgaris MTCC 1771 at 100 ug/ml after 24 hrs by agar diffusion method; format: functional; conditions: MTCC 1771, 24 h, read-out: IZ; procedure, shortened: as §1
Staphylococcus aureus [10] = experiment: Antimicrobial activity against Staphylococcus aureus MTCC 96 at 100 ug/ml after 24 hrs by agar diffusion method; format: functional; conditions: MTCC 96, 24 h, read-out: IZ; procedure, shortened: as §1
Klebsiella pneumoniae [11] = experiment: Antimicrobial activity against Klebsiella pneumoniae NCIM 2957 at 10 ug/ml after 24 hrs by agar diffusion method; format: functional; conditions: NCIM 2957, 24 h, read-out: IZ; procedure, shortened: as §1
Proteus vulgaris [12] = experiment: Antimicrobial activity against Proteus vulgaris MTCC 1771 at 10 ug/ml after 24 hrs by agar diffusion method; format: functional; conditions: MTCC 1771, 24 h, read-out: IZ; procedure, shortened: as §1
Staphylococcus aureus [13] = experiment: Antimicrobial activity against Staphylococcus aureus MTCC 96 at 10 ug/ml after 24 hrs by agar diffusion method; format: functional; conditions: MTCC 96, 24 h, read-out: IZ
Procedure, shortened: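 Mueller Hinton agar seeded with 0.1 mL of bacterial suspension in sterile 0.85% saline at 10⁵ cfu/mL. Duplicate plates incubated 24 h at 37 ± 0.5 °C. Activity read as zone of inhibition in mm.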

Aspergillus niger [14] = experiment: Antimicrobial activity against Aspergillus niger MTCC 1781 at 30 ug/ml after 48 hrs by agar diffusion method; format: functional, organism-based
Procedure, shortened: (§5)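 Fungal spore suspensions in sterile distilled water adjusted to 10⁶ cfu/mL; 0.1 mL spread on Sabouraud's dextrose agar plates. Duplicate plates incubated 48 h at 28 ± 0.2 °C. Activity read as zone of inhibition in mm.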

Trichoderma viride [15] = experiment: Antimicrobial activity against Trichoderma viride MTCC 167 at 30 ug/ml after 48 hrs by agar diffusion method; format: functional, organism-based; procedure, shortened: as §5
Aspergillus flavus [16] = experiment: Antimicrobial activity against Aspergillus flavus MTCC 2501 at 30 ug/ml after 48 hrs by agar diffusion method; format: functional, organism-based; procedure, shortened: as §5
THP-1 [17] = experiment: Antiinflammatory activity in human THP1 cells assessed as inhibition of LPS-induced TNFalpha release at 1 uM/mL after 24 hrs by ELISA; format: functional; conditions: THP-1, 24 h; procedure, shortened: as §3
THP-1 [18] = experiment: Antiinflammatory activity in human THP1 cells assessed as inhibition of LPS-induced IL6 release at 1 uM/mL after 24 hrs by ELISA; format: functional; conditions: THP-1, 24 h; procedure, shortened: as §3
[19] = Cytotoxicity against human THP1 cells assessed as CCK8 […] at 1 uM/mL after 24 hrs […]; format: cell-based; conditions: THP-1 cells; procedure, shortened: as §4

| Compound | zone of inhibition at 100 µg/mL (Bacillus subtilis) | zone of inhibition at 250 µg/mL (Aspergillus niger [1]) | zone of inhibition at 250 µg/mL (Trichoderma viride [2]) | zone of inhibition at 250 µg/mL (Aspergillus flavus [3]) | inhibition at 10 µM (THP-1 [4]) | inhibition at 10 µM (THP-1 [5]) | Activity (THP-1 [6]) | Activity [7] | zone of inhibition at 100 µg/mL (Escherichia coli) | zone of inhibition at 100 µg/mL (Staphylococcus aureus [10]) | further results |
| --- | --- | --- | --- | --- | --- | --- | --- | --- | --- | --- | --- |
| COc1ccc(C(=O)/C=C/c2cn(-c3ccccc3)nc2-c2cccc(Cl)c2)c(OC)c1 | 8 mm | 9 mm | 11 mm | 10 mm | 0% | 67.5% | 0% | 29.7% | 9 mm | 6 mm | inhibition zone (IZ) (Klebsiella pneumoniae [8]): Active; zone of inhibition at 100 µg/mL (Proteus vulgaris [9]): 8 mm |
| CN(C)[C@@H]1C(O)=C(C(N)=O)C(=O)[C@@]2(O)C(O)=C3C(=O)c4c(O)cccc4[C@@](C)(O)[C@H]3C[C@@H]12 [TETRACYCLINE] | – | – | – | – | – | – | – | – | – | – | zone of inhibition at 10 µg/mL (Klebsiella pneumoniae [11]): 32 mm; zone of inhibition at 10 µg/mL (Proteus vulgaris [12]): 20 mm; zone of inhibition at 10 µg/mL (Staphylococcus aureus [13]): 17 mm |
| COc1ccc(C(=O)/C=C/c2cn(-c3ccccc3)nc2-c2ccc(Cl)cc2Cl)c(OC)c1 | 9 mm | 8 mm | 10 mm | 10 mm | 0% | 40.8% | 0% | 18.2% | 11 mm | 10 mm | – |
| COc1ccc(C(=O)/C=C/c2cn(-c3ccccc3)nc2-c2ccc(Br)cc2)c(OC)c1 | 7 mm | 11 mm | 13 mm | 13 mm | 1.81% | 11.3% | 0% | 17.2% | 9 mm | 8 mm | zone of inhibition at 100 µg/mL (Klebsiella pneumoniae [8]): 10 mm |
| COc1ccc(C(=O)/C=C/c2cn(-c3ccccc3)nc2-c2ccccc2Cl)c(OC)c1 | 7 mm | 11 mm | 12 mm | 9 mm | 0% | 14.5% | 0% | 13.8% | 12 mm | 8 mm | – |
| NYSTATIN | – | – | – | – | – | – | – | – | – | – | inhibition zone (IZ) (Aspergillus niger [14]): 11 mm; inhibition zone (IZ) (Trichoderma viride [15]): 12 mm; inhibition zone (IZ) (Aspergillus flavus [16]): 11 mm |
| COc1ccc(C(=O)/C=C/c2cn(-c3ccccc3)nc2-c2ccccc2)c(OC)c1 | 10 mm | 12 mm | 14 mm | 15 mm | 0% | 64.7% | 0% | 31.8% | 10 mm | 8 mm | – |
| COc1ccc(C(=O)/C=C/c2cn(-c3ccccc3)nc2-c2ccc(C)cc2)c(OC)c1 | 8 mm | 14 mm | 15 mm | 12 mm | 0% | 0% | 0% | 13.5% | 11 mm | 9 mm | zone of inhibition at 100 µg/mL (Klebsiella pneumoniae [8]): 12 mm |
| C[C@@H]1C[C@H]2[C@@H]3CCC4=CC(=O)C=C[C@]4(C)[C@@]3(F)[C@@H](O)C[C@]2(C)[C@@]1(O)C(=O)CO [DEXAMETHASONE] | – | – | – | – | – | – | – | – | – | – | inhibition at 1 µM (THP-1 [17]): 69%; inhibition at 1 µM (THP-1 [18]): 90%; inhibition at 24 h, 1 µM [19]: 0% |
| COc1ccc(C(=O)/C=C/c2cn(-c3ccccc3)nc2-c2ccc(Cl)cc2)c(OC)c1 | 13 mm | 11 mm | 13 mm | 10 mm | 1.13% | 2.71% | 11.488% | 18.7% | 11 mm | 11 mm | zone of inhibition at 100 µg/mL (Proteus vulgaris [9]): 12 mm |
| COc1ccc(O)c(C(C)(C)C)c1.COc1ccc(O)cc1C(C)(C)C | – | – | – | – | – | – | – | 66.8% | – | – | – |
| COc1ccc(C(=O)/C=C/c2cn(-c3ccccc3)nc2-c2ccc(F)cc2)c(OC)c1 | 14 mm | 13 mm | 14 mm | 12 mm | 0% | 0% | 0% | 26.7% | 12 mm | 15 mm | zone of inhibition at 100 µg/mL (Proteus vulgaris [9]): 10 mm |
| COc1ccc(-c2nn(-c3ccccc3)cc2/C=C/C(=O)c2ccc(OC)cc2OC)cc1 | 10 mm | 15 mm | 16 mm | 14 mm | 0% | 38.2% | 0% | 34.6% | 8 mm | 11 mm | inhibition zone (IZ) (Klebsiella pneumoniae [8]): Active; zone of inhibition at 100 µg/mL (Proteus vulgaris [9]): 7 mm |
| COc1ccc(C(=O)/C=C/c2cn(-c3ccccc3)nc2-c2ccc(OC)cc2OC)c(OC)c1 | 6 mm | 12 mm | 14 mm | 13 mm | 0% | 37.9% | 2.5107% | 30.3% | 10 mm | 7 mm | zone of inhibition at 100 µg/mL (Klebsiella pneumoniae [8]): 8 mm |
